# Key:
# Leukotriene B4 receptor [1] = target: T1, Leukotriene B4 receptor (Homo sapiens, UniProt Q9NPC1+Q15722); assay: Binding affinity towards human LTB4 receptor measured as inhibition of binding of [3H]LTB4 to isolated human neutrophils
# [2] = target: Leukotriene B4 receptor (Cavia porcellus); assay: Binding affinity towards Leukotriene B4 receptor guinea pig lung membrane using [3H]LTB4 as radioligand
# Leukotriene B4 receptor [3] = target: T1, Leukotriene B4 receptor; assay: Inhibition of LTB4 induced expression of human neutrophil integrin CD11b/CD18.; type: functional
# Outline: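 Human neutrophils stimulated with LTB4; test agents, mostly as sodium salts, dissolved in dilute sodium bicarbonate vehicle. Integrin CD11b/CD18 surface expression read by flow cytometry. IC50 derived from inhibition of LTB4-induced up-regulation. Where SEM is given, the value is the mean of at least four determinations.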
Ki (Leukotriene B4 receptor [1]) [nM],Ki [2] [nM],IC50 (Leukotriene B4 receptor [3]) [nM],Compound
22,12,–,CCc1cc(-c2ccccc2)c(O)cc1OCCCOc1ccc2c(=O)c3ccccc3oc2c1CCC(=O)O
36,14,8.5,CCc1cc(-c2ccc(F)cc2)c(O)cc1OCCCOc1cccc(Oc2ccccc2C(=O)O)c1CC(C)C
4.4,9.5,2.5,CCCc1c(OCCCOc2cc(O)c(-c3ccc(F)cc3)cc2CC)cccc1Oc1cccc(F)c1C(=O)O
350,11,7.4,CCCc1c(OCCCOc2cc(O)c(-c3ccc(F)cc3)cc2CC)cccc1Sc1ccccc1C(=O)O
8.3,6.4,64,CCc1cc(-c2ccc(F)cc2)c(O)cc1OCCCOc1cccc(OC)c1CCC(=O)O
8,3.8,31,CCc1cc(-c2ccc(F)cc2)c(O)cc1OCCCOc1ccccc1CCC(=O)O
33,–,–,CCc1cc(-c2cccc(C(F)(F)F)c2)c(O)cc1OCCCCCC(C)(C)c1nn[nH]n1
0.51,0.11,–,CCc1cc(-c2ccccc2)c(O)cc1OCCCOc1ccc2c(=O)c3cc(C(=O)O)ccc3oc2c1CCC(=O)O
10,14,3.2,CCCc1c(OCCCOc2cc(O)c(-c3ccccc3)cc2CC)cccc1Oc1cccc(F)c1C(=O)O
17,6.6,3.3,CCCc1c(OCCCOc2cc(O)c(-c3ccc(F)cc3)cc2CC)cccc1Oc1ccccc1C(=O)O [ETALOCIB]

# More lines, now with the values behind:
Compound,Ki (Leukotriene B4 receptor [1]) [nM],Ki [2] [nM],IC50 (Leukotriene B4 receptor [3]) [nM]
CCc1cc(-c2ccc(F)cc2)c(O)cc1OCCCOc1ccc2c(=O)c3ccccc3oc2c1CCC(=O)O,36,4,–
CCCc1c(OCCCCCOc2cc(O)c(-c3ccc(F)cc3)cc2CC)cccc1Oc1ccccc1C(=O)O,150,6.8,9.5
CCc1cc(-c2ccc(F)cc2)c(O)cc1OCCCOc1cccc(OCCCCC(=O)O)c1CCC(=O)O,2.3,–,13
CCCCc1c(OCCCOc2cc(O)c(-c3ccc(F)cc3)cc2CC)cccc1Oc1ccccc1C(=O)O,34,16,14
CCCc1c(OCCCCOc2cc(O)c(-c3ccc(F)cc3)cc2CC)cccc1Oc1ccccc1C(=O)O,39,19,5.1
CCCc1cc(CC)c(OCCCCCC(C)(C)c2nn[nH]n2)cc1O,9.3,–,–
CCc1cc(-c2ccc(F)cc2)c(O)cc1OCCCOc1ccccc1CCc1nnn[nH]1,15,15,–
CCCc1c(OCCCOc2cc(O)c(-c3ccc(F)cc3)cc2CC)ccc2c1OC(C(=O)O)CC2 (stereo not drawn),3.8,4.4,17
CCc1cc(-c2ccc(F)cc2)c(O)cc1OCCCOc1cccc(Oc2ccccc2C(=O)O)c1Cc1ccccc1,390,55,220
CCCc1c(OCCCOc2cc(O)c(-c3ccccc3)cc2CC)cccc1Oc1ccccc1C(=O)O,19,16,11
CCCc1c(OCCCOc2cc(O)c(-c3ccc(F)cc3)cc2CC)cccc1C(=O)c1ccccc1C(=O)O,35,11,13
CCc1cc(-c2ccc(F)cc2)c(O)cc1OCCCOc1cccc(OCCCCC(=O)N(C)C)c1CCC(=O)O,3.1,–,7.8
CCCc1c(OCCCOc2cc(O)c(-c3ccc(F)cc3)cc2CC)cccc1[S+]([O-])c1ccccc1C(=O)O (stereo not drawn),14,1.4,95
CCc1cc(-c2ccc(N(C)C)cc2)c(O)cc1OCCCCCC(C)(C)c1nn[nH]n1,16,–,–
CCc1cc(-c2ccc(F)cc2)c(O)cc1OCCCOc1ccc2c(=O)c3cc(C(=O)O)ccc3oc2c1CCC(=O)O,0.47,0.04,–
CCc1cc(-c2ccccn2)c(O)cc1OCCCCCC(C)(C)c1nn[nH]n1,453,–,–
CCc1cc(-c2ccc(F)cc2)c(O)cc1OCCCOc1cccc(OCCCCc2nnn[nH]2)c1CCC(=O)O,2.3,–,–
CCCc1c(OCCCOc2cc(O)c(-c3ccc(F)cc3)cc2CC)cccc1Oc1ccccc1CC(=O)O,210,8.4,7.8
CCCc1c(OCCCOc2cc(O)c(-c3ccccc3)cc2CC)ccc2c1OC(C(=O)O)CC2 (stereo not drawn),3.3,2.8,110
CCCc1c(OCCCOc2cc(O)c(-c3ccc(F)cc3)cc2CC)cccc1Oc1cc(F)ccc1C(=O)O,48,19,2.7
